ChEMBL document CHEMBL2311279, “Discovery of a new series of [1,2,4]triazolo[4,3-a]quinoxalines as dual phosphodiesterase 2/phosphodiesterase 10 (PDE2/PDE10) inhibitors” (Bioorg Med Chem Lett, 2013)
One block for each compound: values may come before it.

Experiments:
[1] = molecular target: cGMP-dependent 3',5'-cyclic phosphodiesterase (Homo sapiens, UniProt O00408); experiment: Inhibition of human recombinant PDE2A expressed in Sf9 cells by scintillation proximity assay
[2] = Ratio of drug level brain to plasma in Sprague-Dawley rat at 10 mg/kg, po after 1 hr; type: ADME, organism-based; design: dose 10 mg/kg, route oral; conditions: read-out: BPR
Procedure, shortened: (§1)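 Male rats dosed once at 10 mg/kg, subcutaneously or orally. Vehicle was mostly 20% HP-b-CD at pH 4, with some dosing in 0.5% methocel suspension or H2O + tartaric acid. Brain (ng/g) and plasma (ng/mL) were sampled 1 h after dosing, and the brain/plasma ratio was derived from these. Values are geometric means of at least two runs ± SEM.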

[3] = Plasma concentration in Sprague-Dawley rat at 10 mg/kg, po after 1 hr; type: ADME, organism-based; design: dose 10 mg/kg, route oral; procedure, shortened: as §1
[4] = Drug level in Sprague-Dawley rat brain at 10 mg/kg, po after 1 hr; type: ADME, organism-based; design: dose 10 mg/kg, route oral; conditions: read-out: Drug uptake; procedure, shortened: as §1
[5] = Plasma concentration in Sprague-Dawley rat at 10 mg/kg, sc after 1 hr; type: ADME, organism-based; design: dose 10 mg/kg, route subcutaneous; procedure, shortened: as §1
[6] = Ratio of drug level brain to plasma in Sprague-Dawley rat at 10 mg/kg, sc after 1 hr; type: ADME, organism-based; design: dose 10 mg/kg, route subcutaneous; conditions: read-out: BPR; procedure, shortened: as §1
[7] = Drug level in Sprague-Dawley rat brain at 10 mg/kg, sc after 1 hr; type: ADME, organism-based; design: dose 10 mg/kg, route subcutaneous; conditions: read-out: Drug uptake; procedure, shortened: as §1
[8] = Plasma concentration in Wistar rat at 10 mg/kg, sc after 1 hr; type: ADME, organism-based; design: dose 10 mg/kg, route subcutaneous; procedure, shortened: as §1
[9] = Drug level in Wistar rat brain at 10 mg/kg, sc after 1 hr; type: ADME, organism-based; design: dose 10 mg/kg, route subcutaneous; conditions: read-out: Drug uptake; procedure, shortened: as §1
[10] = Ratio of drug level brain to plasma in Wistar rat at 10 mg/kg, sc after 1 hr; type: ADME, organism-based; design: dose 10 mg/kg, route subcutaneous; conditions: read-out: BPR; procedure, shortened: as §1
Hippocampus = experiment: Drug uptake in Wistar rat hippocampus at 0.03 mg/kg, iv after 2 to 30 mins; type: ADME, organism-based; design: dose 0.03 mg/kg, route intravenous; conditions: in vivo
Procedure, shortened: (§2)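 Male Wistar rats (180–200 g) received 0.03 mg/kg i.v. and were killed at 2, 5, 10 and 30 min, with 3 rats per time point. Brains were rapidly removed and dissected into striatum, hippocampus and whole cortex. Each region was homogenized by ultrasonic probe in 4 volumes of 75% acetonitrile and centrifuged, then drug was quantified by LC-MS.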

[11] = molecular target: cGMP-specific 3',5'-cyclic phosphodiesterase (Homo sapiens, UniProt O76074); experiment: Inhibition of human recombinant PDE5A expressed in Sf9 cells by scintillation proximity assay
[12] = molecular target: Dual specificity calcium/calmodulin-dependent 3',5'-cyclic nucleotide phosphodiesterase 1B (Homo sapiens, UniProt Q01064); experiment: Inhibition of human recombinant PDE1B expressed in Sf9 cells by scintillation proximity assay
[13] = molecular target: 3',5'-cyclic-AMP phosphodiesterase 4A (Homo sapiens, UniProt P27815); experiment: Inhibition of human recombinant PDE4A expressed in Sf9 cells by scintillation proximity assay
[14] = molecular target: cGMP-inhibited 3',5'-cyclic phosphodiesterase 3A (Homo sapiens, UniProt Q14432); experiment: Inhibition of human recombinant PDE3A expressed in Sf9 cells by scintillation proximity assay
[15] = molecular target: cGMP-inhibited 3',5'-cyclic phosphodiesterase 3B (Homo sapiens, UniProt Q13370); experiment: Inhibition of human recombinant PDE3B expressed in Sf9 cells by scintillation proximity assay
Phosphodiesterase 6 = experiment: Inhibition of human recombinant PDE6AB expressed in Sf9 cells by scintillation proximity assay
[16] = molecular target: Dual 3',5'-cyclic-AMP and -GMP phosphodiesterase 11A (Homo sapiens, UniProt Q9HCR9); experiment: Inhibition of human recombinant PDE11A expressed in Sf9 cells by scintillation proximity assay
Striatum = experiment: Drug uptake in Wistar rat striatum at 0.03 mg/kg, iv after 2 to 30 mins; type: ADME, organism-based; design: dose 0.03 mg/kg, route intravenous; conditions: in vivo; procedure, shortened: as §2
Cortex = experiment: Drug uptake in Wistar rat cortex at 0.03 mg/kg, iv after 2 to 30 mins; type: ADME, organism-based; design: dose 0.03 mg/kg, route intravenous; conditions: in vivo; procedure, shortened: as §2
[17] = molecular target: High affinity cGMP-specific 3',5'-cyclic phosphodiesterase 9A (Homo sapiens, UniProt O76083); experiment: Inhibition of human recombinant PDE9A expressed in Sf9 cells by scintillation proximity assay
[18] = molecular target: High affinity 3',5'-cyclic-AMP phosphodiesterase 7A (Homo sapiens, UniProt Q13946); experiment: Inhibition of human recombinant PDE7A expressed in Sf9 cells by scintillation proximity assay
[19] = Plasma concentration in Wistar rat at 10 mg/kg, po after 1 hr; type: ADME, organism-based; design: dose 10 mg/kg, route oral; procedure, shortened: as §1
[20] = Drug level in Wistar rat brain at 10 mg/kg, po after 1 hr; type: ADME, organism-based; design: dose 10 mg/kg, route oral; conditions: read-out: Drug uptake; procedure, shortened: as §1
[21] = Ratio of drug level brain to plasma in Wistar rat at 10 mg/kg, po after 1 hr; type: ADME, organism-based; design: dose 10 mg/kg, route oral; conditions: read-out: BPR; procedure, shortened: as §1
[22] = Selectivity ratio of IC50 for rat PDE10A to IC50 for human recombinant PDE2A
Procedure, shortened: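 Inhibition of rat PDE10A and human PDE2A enzymes measured in vitro. IC50 values are mean ± SD of at least two experiments unless otherwise specified. The ratio is rat PDE10A IC50 divided by human PDE2A IC50.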

Sequence of cGMP-dependent 3',5'-cyclic phosphodiesterase (O00408 whole entry): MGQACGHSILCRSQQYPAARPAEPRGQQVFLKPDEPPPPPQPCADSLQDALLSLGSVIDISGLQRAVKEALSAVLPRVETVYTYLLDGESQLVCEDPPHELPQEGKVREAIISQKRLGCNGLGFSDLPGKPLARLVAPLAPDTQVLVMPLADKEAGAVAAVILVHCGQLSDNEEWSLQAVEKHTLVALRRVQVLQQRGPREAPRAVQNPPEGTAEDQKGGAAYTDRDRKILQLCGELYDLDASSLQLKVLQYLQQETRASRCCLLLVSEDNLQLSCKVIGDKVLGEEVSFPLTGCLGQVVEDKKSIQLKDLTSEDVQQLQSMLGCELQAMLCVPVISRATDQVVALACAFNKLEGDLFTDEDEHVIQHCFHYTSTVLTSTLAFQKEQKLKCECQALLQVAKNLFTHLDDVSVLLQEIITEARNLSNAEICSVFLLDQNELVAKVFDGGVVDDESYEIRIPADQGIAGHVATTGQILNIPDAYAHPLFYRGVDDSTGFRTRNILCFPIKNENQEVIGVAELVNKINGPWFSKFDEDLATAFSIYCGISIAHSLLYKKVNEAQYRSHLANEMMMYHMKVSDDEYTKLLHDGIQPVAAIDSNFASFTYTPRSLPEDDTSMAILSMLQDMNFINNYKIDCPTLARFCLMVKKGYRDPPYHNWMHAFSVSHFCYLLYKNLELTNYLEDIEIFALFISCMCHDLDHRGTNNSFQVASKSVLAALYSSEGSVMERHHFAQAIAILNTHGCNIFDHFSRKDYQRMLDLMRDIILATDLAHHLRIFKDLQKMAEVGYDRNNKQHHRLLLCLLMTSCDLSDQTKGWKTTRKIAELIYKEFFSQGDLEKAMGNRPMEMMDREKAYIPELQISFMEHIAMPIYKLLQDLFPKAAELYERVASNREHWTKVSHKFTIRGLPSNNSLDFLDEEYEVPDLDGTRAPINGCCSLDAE
Sequence of High affinity cGMP-specific 3',5'-cyclic phosphodiesterase 9A (O76083 whole entry): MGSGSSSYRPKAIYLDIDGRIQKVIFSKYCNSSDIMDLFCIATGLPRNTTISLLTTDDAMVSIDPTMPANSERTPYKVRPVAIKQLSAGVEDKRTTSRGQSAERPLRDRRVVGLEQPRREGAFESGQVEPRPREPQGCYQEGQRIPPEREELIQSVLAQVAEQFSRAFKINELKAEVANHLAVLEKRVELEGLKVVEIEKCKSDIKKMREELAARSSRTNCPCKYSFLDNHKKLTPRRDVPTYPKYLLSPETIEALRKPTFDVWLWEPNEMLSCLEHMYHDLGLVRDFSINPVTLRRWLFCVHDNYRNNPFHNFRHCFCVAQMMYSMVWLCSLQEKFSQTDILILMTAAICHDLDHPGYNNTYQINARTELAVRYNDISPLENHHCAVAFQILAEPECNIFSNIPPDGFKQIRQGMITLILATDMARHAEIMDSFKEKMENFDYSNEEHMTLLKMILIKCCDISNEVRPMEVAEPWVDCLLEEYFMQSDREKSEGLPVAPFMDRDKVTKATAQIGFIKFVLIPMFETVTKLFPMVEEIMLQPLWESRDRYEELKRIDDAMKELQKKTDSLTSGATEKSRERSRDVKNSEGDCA
Sequence of cGMP-inhibited 3',5'-cyclic phosphodiesterase 3A (Q14432 whole entry): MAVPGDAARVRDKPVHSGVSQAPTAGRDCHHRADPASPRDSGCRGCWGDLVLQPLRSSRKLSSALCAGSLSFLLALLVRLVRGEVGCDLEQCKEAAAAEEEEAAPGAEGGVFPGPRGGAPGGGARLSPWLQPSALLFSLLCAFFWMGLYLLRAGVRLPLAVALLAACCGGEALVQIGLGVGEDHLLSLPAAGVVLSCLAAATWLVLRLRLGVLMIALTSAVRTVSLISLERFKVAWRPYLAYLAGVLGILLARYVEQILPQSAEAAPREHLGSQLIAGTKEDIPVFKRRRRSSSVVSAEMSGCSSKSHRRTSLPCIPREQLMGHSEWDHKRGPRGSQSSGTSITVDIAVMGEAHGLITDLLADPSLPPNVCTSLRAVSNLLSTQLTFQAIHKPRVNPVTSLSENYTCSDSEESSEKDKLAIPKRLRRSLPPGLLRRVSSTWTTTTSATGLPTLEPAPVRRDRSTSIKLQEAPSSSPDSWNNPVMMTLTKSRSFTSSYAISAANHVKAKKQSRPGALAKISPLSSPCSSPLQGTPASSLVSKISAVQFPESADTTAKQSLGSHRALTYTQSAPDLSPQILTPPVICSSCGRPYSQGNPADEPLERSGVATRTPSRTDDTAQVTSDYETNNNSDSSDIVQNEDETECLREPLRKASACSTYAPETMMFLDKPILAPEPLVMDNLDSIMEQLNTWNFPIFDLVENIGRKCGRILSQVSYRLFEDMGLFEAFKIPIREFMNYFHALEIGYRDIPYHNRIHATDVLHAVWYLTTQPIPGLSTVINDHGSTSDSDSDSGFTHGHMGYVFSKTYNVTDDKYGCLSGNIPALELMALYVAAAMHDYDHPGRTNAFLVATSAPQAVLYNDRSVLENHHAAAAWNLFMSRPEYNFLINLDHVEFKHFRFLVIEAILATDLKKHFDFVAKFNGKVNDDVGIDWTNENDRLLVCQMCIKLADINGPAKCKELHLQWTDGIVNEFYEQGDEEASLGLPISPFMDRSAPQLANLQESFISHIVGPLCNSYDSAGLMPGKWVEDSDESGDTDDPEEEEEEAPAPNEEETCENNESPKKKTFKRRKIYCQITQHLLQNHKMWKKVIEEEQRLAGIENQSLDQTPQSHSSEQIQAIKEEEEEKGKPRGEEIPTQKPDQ
Sequence of Dual specificity calcium/calmodulin-dependent 3',5'-cyclic nucleotide phosphodiesterase 1B (Q01064 whole entry): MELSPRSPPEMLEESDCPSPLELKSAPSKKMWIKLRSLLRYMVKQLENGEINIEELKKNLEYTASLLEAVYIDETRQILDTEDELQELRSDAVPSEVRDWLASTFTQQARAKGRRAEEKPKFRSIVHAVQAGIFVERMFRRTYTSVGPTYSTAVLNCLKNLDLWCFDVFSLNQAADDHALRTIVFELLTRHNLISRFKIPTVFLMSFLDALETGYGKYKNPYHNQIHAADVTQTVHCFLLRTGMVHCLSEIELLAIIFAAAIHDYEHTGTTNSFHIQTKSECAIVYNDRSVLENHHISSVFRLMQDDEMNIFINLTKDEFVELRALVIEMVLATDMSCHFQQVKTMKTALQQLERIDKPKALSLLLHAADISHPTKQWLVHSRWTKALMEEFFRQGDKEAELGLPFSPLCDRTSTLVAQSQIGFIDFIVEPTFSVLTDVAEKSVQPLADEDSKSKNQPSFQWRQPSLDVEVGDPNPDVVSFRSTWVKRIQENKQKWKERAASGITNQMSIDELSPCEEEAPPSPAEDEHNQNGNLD
Sequence of 3',5'-cyclic-AMP phosphodiesterase 4A (P27815 whole entry): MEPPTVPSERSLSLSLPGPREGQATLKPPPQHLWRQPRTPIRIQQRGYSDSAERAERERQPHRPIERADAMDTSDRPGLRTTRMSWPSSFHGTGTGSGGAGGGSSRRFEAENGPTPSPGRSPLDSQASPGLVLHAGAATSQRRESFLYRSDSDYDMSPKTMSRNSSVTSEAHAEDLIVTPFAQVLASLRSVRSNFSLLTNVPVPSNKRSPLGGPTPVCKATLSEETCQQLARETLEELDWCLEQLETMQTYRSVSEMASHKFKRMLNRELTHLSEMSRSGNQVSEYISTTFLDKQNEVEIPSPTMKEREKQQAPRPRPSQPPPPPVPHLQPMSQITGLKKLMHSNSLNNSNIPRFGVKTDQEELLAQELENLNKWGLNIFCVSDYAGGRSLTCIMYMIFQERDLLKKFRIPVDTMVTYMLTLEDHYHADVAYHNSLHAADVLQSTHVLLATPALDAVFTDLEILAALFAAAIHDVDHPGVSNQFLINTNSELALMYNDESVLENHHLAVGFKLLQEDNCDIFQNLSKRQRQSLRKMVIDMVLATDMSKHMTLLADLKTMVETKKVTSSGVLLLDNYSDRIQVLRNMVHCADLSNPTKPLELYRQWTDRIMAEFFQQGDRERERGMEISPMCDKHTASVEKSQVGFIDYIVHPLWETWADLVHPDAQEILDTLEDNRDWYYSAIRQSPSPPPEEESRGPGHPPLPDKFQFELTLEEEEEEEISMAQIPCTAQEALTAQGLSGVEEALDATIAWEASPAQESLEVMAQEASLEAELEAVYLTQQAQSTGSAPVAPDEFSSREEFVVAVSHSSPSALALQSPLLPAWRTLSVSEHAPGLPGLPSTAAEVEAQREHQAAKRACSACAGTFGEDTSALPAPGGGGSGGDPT
Sequence of High affinity 3',5'-cyclic-AMP phosphodiesterase 7A (Q13946 whole entry): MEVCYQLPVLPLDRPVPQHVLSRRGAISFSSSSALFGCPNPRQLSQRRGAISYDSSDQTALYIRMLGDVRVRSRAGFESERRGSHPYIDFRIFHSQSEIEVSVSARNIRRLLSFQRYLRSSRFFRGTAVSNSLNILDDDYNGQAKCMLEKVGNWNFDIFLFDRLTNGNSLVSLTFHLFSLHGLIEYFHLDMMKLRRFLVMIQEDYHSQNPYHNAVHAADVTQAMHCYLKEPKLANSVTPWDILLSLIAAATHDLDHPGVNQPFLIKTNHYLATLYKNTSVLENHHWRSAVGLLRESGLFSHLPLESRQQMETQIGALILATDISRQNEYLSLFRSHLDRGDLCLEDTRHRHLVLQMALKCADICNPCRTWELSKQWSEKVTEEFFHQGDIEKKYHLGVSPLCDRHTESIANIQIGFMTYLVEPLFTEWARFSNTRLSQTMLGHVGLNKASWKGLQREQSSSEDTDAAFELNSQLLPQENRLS

SMILES: Cc1nc2ccc(C(=O)NCCc3ccccc3)cc2n2c(-c3ccccc3Cl)nnc12
IC50 [1]: 0.0017 µM

SMILES: CCOC(=O)c1ccc2nc(C)c3nnc(-c4ccccc4Cl)n3c2c1
IC50 [1]: 0.0044 µM

SMILES: CCNC(=O)c1ccc2nc(C)c3nnc(-c4cncc(OC)c4)n3c2c1
Kp at 1 h [2]: 0.034 | concentration at 1 h [3]: 0.467 µg/mL | concentration at 1 h [4]: 16 ng/g

SMILES: CCNC(=O)c1ccc2nc(C)c3nnc(-c4ccccc4F)n3c2c1
IC50 [1]: 0.0028 µM

SMILES: Cc1nc2ccc(C(=O)NCCN3CCOCC3)cc2n2c(-c3ccccc3Cl)nnc12
concentration at 1 h [8]: 2.54 µg/mL | concentration at 1 h [9]: 88 ng/g | Kp at 1 h [10]: 0.034

SMILES: CCNC(=O)c1ccc2nc(C)c3nnc(-c4ccccc4OC)n3c2c1
IC50 [1]: 0.0059 µM

SMILES: CCNC(=O)c1ccc2nc(C)c3nnc(-c4cnccc4C)n3c2c1
concentration at 1 h [5]: 2.8 µg/mL | Kp at 1 h [6]: 0.036 | concentration at 1 h [7]: 98 ng/g

SMILES: CCNC(=O)c1ccc2nc(C)c3nnc(-c4ccccn4)n3c2c1
IC50 [1]: 0.263 µM

SMILES: CCNC(=O)c1ccc2nc(C)c3nnc(-c4ccccc4Cl)n3c2c1
concentration at 1 h [19]: 1.88 µg/mL | concentration at 1 h [20]: 185 ng/g | Kp at 1 h [21]: 0.11

SMILES: Cc1nc2ccc(C(=O)NCc3ccccc3)cc2n2c(-c3ccccc3Cl)nnc12
IC50 [1]: 0.00038 µM | Ratio IC50 [22]: 32

SMILES: Cc1nc2ccc(C(=O)N(C)Cc3ccccc3)cc2n2c(-c3ccccc3Cl)nnc12
IC50 [1]: 0.019 µM

SMILES: CCNC(=O)c1ccc2nc(C)c3nnc(-c4cccnc4OC)n3c2c1
IC50 [1]: 0.028 µM

The next lines start with the values.

IC50 [1]: 0.0071 µM
SMILES: Cc1nc2ccc(CN3CCN(C)CC3)cc2n2c(-c3ccccc3Cl)nnc12

concentration at 1 h [5]: 0.845 µg/mL | Kp at 1 h [6]: 0.73 | concentration at 1 h [7]: 628 ng/g
SMILES: CCNCc1ccc2nc(C)c3nnc(-c4ccccc4Cl)n3c2c1

Drug uptake (Hippocampus): Active | IC50 [11]: > 10 µM | IC50 [1]: 0.0028 µM | IC50 [12]: 4.9 µM | concentration at 1 h [5]: 0.299 µg/mL | IC50 [13]: > 10 µM | Kp at 1 h [6]: 0.62 | IC50 [14]: 7.76 µM | IC50 [15]: > 10 µM | IC50 (Phosphodiesterase 6): 2.28 µM | IC50 [16]: > 10 µM | Drug uptake (Striatum): Active | Drug uptake (Cortex): Active | concentration at 1 h [7]: 189 ng/g | IC50 [17]: > 10 µM | IC50 [18]: 1.91 µM
SMILES: Cc1nc2ccc(CN3CCOCC3)cc2n2c(-c3ccccc3Cl)nnc12

IC50 [1]: 0.0022 µM | concentration at 1 h [8]: 1.07 µg/mL | concentration at 1 h [9]: 143 ng/g | Kp at 1 h [10]: 0.14
SMILES: Cc1nc2ccc(C(=O)NCCN3CCCC3)cc2n2c(-c3ccccc3Cl)nnc12

IC50 [1]: 0.0097 µM
SMILES: Cc1nc2ccc(CN3CCC(O)CC3)cc2n2c(-c3ccccc3Cl)nnc12

concentration at 1 h [8]: 0.569 µg/mL | concentration at 1 h [9]: 99 ng/g | Kp at 1 h [10]: 0.18
SMILES: Cc1nc2ccc(CN3CCCC(CO)C3)cc2n2c(-c3ccccc3Cl)nnc12 (centres undefined)
